Bioassay records as filed in PubChem.
hERG protect: hERG rescue from dofetilide block, primary screen, cell-based, CHO-hERG, FluxOR thallium flux, dofetilide IC70; Voltage-gated inwardly rectifying potassium channel KCNH2 (Homo sapiens), Q12809; dofetilide IC70 present; activation (rescue from dofetilide block), less the hit threshold, % at 10 µM; 0.51% of 310,000 active; AID 1511, 2009;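 active means activation above the mean of controls blocked by dofetilide plus 5 SD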;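 further: thallium influx through hERG after potassium depolarization seen as dye fluorescence rise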
KCNQ1 pot: potentiators or activators of KCNQ1 channel, primary screen, cell-based, thallium flux, high-throughput; Potassium voltage-gated channel subfamily KQT member 1 (Homo sapiens), P51787; CHO-K1 KCNQ1, thallium flux FluxOR fluorescence; active compounds read high; B-score at 10 µM; 0.35% of 310,000 active; AID 2648, 2010;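 active means fluorescence ratio B-score, a plate-corrected score, at least three library SD, with initial intensity B-score within 5 SD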
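Material: CHO-K1 cells stably expressing KCNQ1. Medium: assay buffer for compound exposure, DMSO matched across wells. Reagent: K+/Tl+ depolarizing stimulus. Compound dosing: single-concentration screen. Times: 37 °C overnight plating, 90-min dark dye load, 20-min compound pretreatment. Technique: FluxOR Tl+ flux fluorescence.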
KCNK3 block: human KCNK3 channel inhibitors, primary screen, CHO cells, FluxOR thallium flux, B-score; FluxOR fluorescence; active compounds read low; B-score at 10 µM; 0.84% of 340,000 active; AID 602410, 2012;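 active means B-score under library mean minus 4 SD, starting fluorescence ratio at most library mean plus 5 SD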;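 further: more negative B-score means stronger inhibition of thallium flux through KCNK3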
KCNK9 inh: KCNK9 potassium channel inhibitors, primary screen, HEK293 cells, thallium flux. 1.2% of 310,000 active. FluxOR thallium flux fluorescence; active compounds read low. Potassium channel subfamily K member 9 (Homo sapiens), Q9NPC2. B-score at 10 µM. AID 488922, 2010;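 active means ratio B-score over 3 SD below the library mean, with starting fluorescence within 5 SD of its mean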;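 further: negative B-score means less thallium flux so channel inhibition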
KCNQ1 block: inhibitors of human KCNQ1 channel, primary screen, cell-based, thallium flux, high-throughput. Potassium voltage-gated channel subfamily KQT member 1 (Homo sapiens), P51787. CHO-K1 KCNQ1, FluxOR thallium flux fluorescence; active compounds read high. B-score at 10 µM. 1.3% of 310,000 active;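 active means compounds whose thallium flux B-score, printed positive for inhibition, exceeds three library SD while starting fluorescence stays within three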;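 further: channel opened by potassium depolarization with thallium stimulus after 20 min compound exposure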
KCNK9 block conf: KCNK9 potassium channel inhibitors, confirmation, HEK293 cells, thallium flux, duplicate. inhibition, % at 10 µM. shares compounds with KCNK9 inh. FluxOR thallium flux fluorescence. 43% of 4,900 active;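 active means thallium signal inhibited by more than 5 SD of the compound-free buffer control wells, on both duplicate plates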;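 further: 0% = assay buffer control wells without compound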
Kir2-1 spec: mouse Kir2.1 channel inhibition, confirmation, selectivity assay for KCNK9 modulator project, cell-based, HEK293, thallium flux; Kir2.1 cells, FluxOR thallium flux fluorescence; shares compounds with KCNK9 inh; 4% of 4,900 active; inhibition, % at 10 µM;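 active means thallium signal drop more than 5 SD beyond the mean of the no-compound control wells, seen in both duplicate plates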;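 further: signal is fluorescence rise after thallium addition divided by baseline fluorescence; plate controls were assay buffer only for no effect and full block by chlorpromazine control for full effect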
HEK293 Tl ctr: thallium flux in non-induced HEK293 cells, confirmation, counter-screen for KCNK9 inhibitor project, cell-based, second counter screen, non-induced KCNK9-HEK293; shares compounds with KCNK9 inh; FluxOR thallium flux; inhibition, % at 10 µM; 40% of 4,900 active; AID 492997, 2010;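 active means thallium signal drop beyond 5 SD of the untreated control mean, on both duplicate plates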;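 further: plate controls were buffer only IC0 wells for no effect and SID17386958 at its maximal inhibitory level for full effect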
Starred values were filed as active, the others as inactive; i = inactive; nt = not tested or not shown. Sampled rows, rich in hits. Any-hit rate of the full collection: about 3.1%.

SMILES	hERG protect	KCNQ1 pot	KCNK3 block	KCNK9 inh	KCNQ1 block	KCNK9 block conf	Kir2-1 spec	HEK293 Tl ctr
Cc1cc(=O)n2[nH]c(C)c(-c3ccccc3)c2n1	-2.7	i	i	i	i	nt	nt	nt
c1ccc(-c2nc3ccccc3[nH]2)cc1	-3.5	i	i	i	i	nt	nt	nt
O=[N+]([O-])c1cc2c(cc1/C=N/Nc1nc(N3CCCC3)nc(N3CCCC3)n1)OCO2	-3.6	i	i	i	i	i	i	i
CCCC(=O)Nc1nc(C)c(-c2csc(Nc3cc(OC)ccc3OC)n2)s1	-12.6	i	i	-16.5*	i	i	i	i
COc1ccc(NC(=O)N2CCN(c3cccc(C(F)(F)F)c3)CC2)cc1OC	-10.9	i	i	i	i	nt	nt	nt
O=C(OCC1OC2C(Oc3nc(=O)ccn32)C1O)c1ccccc1 (configuration not stated)	-8.3	i	i	i	i	nt	nt	nt
CSCCC(NC(=O)/C(=C/c1ccco1)NC(=O)c1ccc(Br)o1)C(=O)O (configuration not stated)	0.2	i	i	i	i	nt	nt	nt
CCOC(=O)c1c(-c2ccccc2)csc1NC(=O)c1cc(S(=O)(=O)N2CCOCC2)ccc1C	-9.7	i	i	i	i	i	i	i
O=C(NCc1ccccc1)c1ccc(C(=O)NCc2ccccc2)cc1	nt	nt	i	nt	nt	nt	nt	nt
CCCn1c(SCC(=O)N2CCN(CC)CC2)nc2c1c(=O)n(C)c(=O)n2C	-7.2	i	i	i	i	nt	nt	nt
O=C1CCCN1CC(=O)N1CCCC(N2CCN(c3cccc(Cl)c3)CC2)C1 (configuration not stated)	-0.4	i	i	i	i	nt	nt	nt
CNc1nc(-c2ccccc2)nnc1C(F)(F)F	-10.2	i	i	i	i	nt	nt	nt
Cn1cc(/C=N/n2cnc3scc(-c4ccc(Cl)cc4)c3c2=O)c2ccccc21	-4.7	i	i	i	i	i	i	i
CCOC(=O)c1c(Cc2cccc(Cl)c2)c[nH]c1C	-22.3	i	i	-10*	6*	67.5%*	i	28.5%*
Cc1cnc(=O)[nH]c1SCc1cccc([N+](=O)[O-])c1	-7.2	i	i	i	i	nt	nt	nt
CCn1c(SCC(=O)c2cc(C)ccc2C)nc2cc(S(=O)(=O)N3CCOCC3)ccc21	-14.8	i	i	i	i	i	i	i
CCCNC(=O)/C(C#N)=C1\N=C(NC(=O)c2cccs2)c2ccccc21	-2.2	i	i	i	i	nt	nt	nt
Cc1ccc(F)cc1CNC(=O)C1CCC(=O)N(C2CC2)C1 (configuration not stated)	-0.9	i	i	i	i	nt	nt	nt
Cc1ccc(Cl)cc1N1CCN(C(=O)c2ccc(CN3CCOCC3)cc2)CC1	-2.9	i	i	i	i	nt	nt	nt
COc1ccccc1C(=O)Nc1cccc(SC)c1	-16.9	i	i	i	i	nt	nt	nt
Cc1ccc(NC(=O)O/N=C2\CCCCC2c2ccc([N+](=O)[O-])cc2[N+](=O)[O-])cc1 (configuration not stated)	-5.9	i	i	-10.2*	i	65.0%*	i	32.0%*
COc1ccc(OC)c(NC(=O)c2ccc(-c3cccs3)cc2)c1	-5.1	i	i	-13.2*	i	66.0%*	i	35.0%*
O=C(CSc1nc2ccccc2c(=O)n1-c1ccc(OC(F)F)cc1)NC1CC1	nt	nt	i	nt	nt	nt	nt	nt
O=C(CN(C(=O)c1csnn1)c1cccc2ccccc12)NCc1ccccc1	-5.8	i	i	i	i	nt	nt	nt
CC(=O)Nc1ccc(C(=O)OCCc2ccccc2)cc1	-8.9	i	i	i	i	nt	nt	nt
SMILES	hERG protect	KCNQ1 pot	KCNK3 block	KCNK9 inh	KCNQ1 block	KCNK9 block conf	Kir2-1 spec	HEK293 Tl ctr
CC(=O)Oc1cccc(NC(=O)c2cccc(C(=O)Nc3cccc(OC(C)=O)c3)c2)c1	-4.9	i	i	i	i	nt	nt	nt
COc1cc(/C=N/NC(=O)C23CC4CC(CC(C4)C2)C3)cc(Br)c1O	-4.4	i	i	i	i	nt	nt	nt
O=C(COC(=O)CNS(=O)(=O)c1ccccc1)Nc1ncc(Cl)cc1Cl	nt	nt	i	nt	nt	nt	nt	nt
Cc1ccc(SCC(=O)OCC(=O)N(C)CC(=O)Nc2ccccc2Cl)cc1C	-7.1	i	i	i	i	nt	nt	nt
Nc1c(S(=O)(=O)c2cccs2)c2nc3ccccc3nc2n1Cc1ccc2c(c1)OCO2	-3.0	i	i	-12*	i	31.5%*	i	40.0%*
COc1cc(/C=C(\NC(=O)c2ccccc2)C(=O)Nc2nccs2)ccc1OC(C)=O	-7.2	i	i	i	i	nt	nt	nt
COc1ccccc1Oc1ccc(S(=O)(=O)N2CCCCC2)cc1NC(=O)CCNC(C)=O	-8.0	i	i	i	i	nt	nt	nt
CCCCc1cc(O)c(CCCC)c(O)c1	-3.2	i	i	-11.5*	i	64.5%*	i	35.5%*
NC(=O)COC(=O)c1c2c(nc3ccccc13)CCCC2	-13.9	i	i	i	i	nt	nt	nt
COc1ccc(CN(C)CC(=O)NC(=O)NCc2ccccc2)c(OC)c1	-5.2	i	i	i	i	i	i	i
Cc1cc(NC(=O)CCC(=O)N(CCC(C)C)C(C(=O)NC2CCCC2)c2ccccc2C)no1 (configuration not stated)	0.0	i	i	i	i	nt	nt	nt
Brc1ccc(-c2noc(COc3ccc4c(c3)CCC4)n2)o1	-17.6	i	i	i	i	i	i	i
COc1ccc(C(CNC(=O)C(C)Oc2ccc(Br)cc2)N2CCCCC2)cc1 (configuration not stated)	nt	nt	i	nt	nt	nt	nt	nt
Cc1ccc(Cl)cc1Nc1nc(-c2sc(NC(=O)C(C)(C)C)nc2C)cs1	-13.8	i	i	-13.4*	i	56.5%*	i	i
CC(C)CNS(=O)(=O)c1ccc(Br)cc1N1CCC[C@@H]1CO	nt	nt	i	nt	nt	nt	nt	nt
